This is an account of results in ChEMBL document CHEMBL4680061, “Unveiling the active isomer of cycloalanopine, a cyclic opine from Lactobacillus rhamnosus LS8, through synthesis and analog production” (2020).

Molecules are shown by their SMILES. Converted amounts (≈) assume the structure as drawn. The source made the active and inactive calls. The calls are words filed in the database; no cut-off is given here.

Assay [1] has as its system Escherichia coli. The assay is described as follows: Antibacterial activity against Escherichia coli ATCC 25922 assessed as bacterial growth inhibition at 250 mg/ml after overnight incubation by spot-on-lawn assay. The format is functional, organism-based. Put shortly: (§1)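 Overnight cultures were grown in Luria broth at 37 °C and used to seed 5 mL soft agar (0.75%) in the same medium, poured over 1.5% hard agar. Compounds in MQ-H2O or DMSO were two-fold serially diluted from stock, and 10 µL of each was spotted. After drying, plates were incubated overnight at 37 °C. Growth inhibition at each spot was scored, and MIC was taken from triplicates.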

Assay [2] has as its system Pseudomonas aeruginosa. The assay is described as follows: Antibacterial activity against Pseudomonas aeruginosa ATCC 14207 assessed as bacterial growth inhibition at 250 mg/ml after overnight incubation by spot-on-lawn assay. The assay is classed as functional, organism-based. Put shortly:
as §1

The subject of assay [3] is Staphylococcus aureus. The assay is described as follows: Antibacterial activity against Staphylococcus aureus ATCC 25923 assessed as bacterial growth inhibition at 250 mg/ml after overnight incubation by spot-on-lawn assay. The format is functional, organism-based. Put shortly:
(§2)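 Tryptic Soy Broth at 25 °C was used for culture and for the 0.75% soft-agar overlay, which was seeded from overnight cultures and poured onto 1.5% agar. Two-fold dilution series in MQ-H2O or DMSO were spotted (10 µL), dried, and incubated overnight at 25 °C. Growth inhibition at each spot was recorded, and MIC was derived from triplicate assays.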

Assay [4] concerns Listeria monocytogenes. The assay is described as follows: Antibacterial activity against Listeria monocytogenes ATCC 15313 assessed as bacterial growth inhibition at 250 mg/ml after overnight incubation by spot-on-lawn assay. The assay is classed as functional, organism-based. Summed up:
(§3)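 Lawns were prepared in All Purpose Tween medium at 25 °C: overnight cultures went into 5 mL soft agar (0.75%) poured onto 1.5% agar plates. Aqueous or DMSO solutions were two-fold serially diluted, and 10 µL aliquots were spotted and dried. Plates were incubated overnight at 25 °C. Inhibition was read at the spot locations, and MIC was based on triplicates.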

For assay [5], the system named is Enterococcus faecalis. In words: Antibacterial activity against Enterococcus faecalis ATCC 7080 assessed as bacterial growth inhibition at 250 mg/ml after overnight incubation by spot-on-lawn assay. The assay is classed as functional, organism-based. Put shortly:
as §3

For assay [6], the system named is Salmonella typhimurium. In words: Antibacterial activity against Salmonella typhimurium ATCC 13311 assessed as bacterial growth inhibition at 250 mg/ml after overnight incubation by spot-on-lawn assay. The following applies: Salmonella enterica subsp. enterica serovar Typhimurium. The assay is classed as functional, organism-based. Put shortly:
as §1

For assay [7], the system named is Acinetobacter baumannii. In words: Antibacterial activity against Acinetobacter baumannii ATCC 19606 assessed as bacterial growth inhibition at 250 mg/ml after overnight incubation by spot-on-lawn assay. The assay is classed as functional, organism-based. To be noted: ATCC 19606 = CIP 70.34 = JCM 6841. Summed up:
as §1

The test system of assay [8] is Staphylococcus aureus. In words: Antibacterial activity against Staphylococcus aureus ATCC 25923 assessed as bacterial growth inhibition after overnight incubation by spot-on-lawn assay. The format is functional. Put shortly: as §2
The test system of assay [9] is Pseudomonas aeruginosa. The assay is described as follows: Antibacterial activity against Pseudomonas aeruginosa ATCC 14207 assessed as bacterial growth inhibition after overnight incubation by spot-on-lawn assay. The assay is classed as functional. Summed up: as §1
The test system of assay [10] is Escherichia coli. In words: Antibacterial activity against Escherichia coli ATCC 25922 assessed as bacterial growth inhibition after overnight incubation by spot-on-lawn assay. The assay is classed as functional. Summed up:
as §1

The test system of assay [11] is Listeria monocytogenes. The assay is described as follows: Antibacterial activity against Listeria monocytogenes ATCC 15313 assessed as bacterial growth inhibition after overnight incubation by spot-on-lawn assay. The format is functional. Put shortly:
as §3

The test system of assay [12] is Salmonella typhimurium. The assay is described as follows: Antibacterial activity against Salmonella typhimurium ATCC 13311 assessed as bacterial growth inhibition after overnight incubation by spot-on-lawn assay. The assay is classed as functional, Salmonella enterica subsp. enterica serovar Typhimurium. The following applies: Salmonella enterica. Summed up:
as §1

In assay [13] the test system is Acinetobacter baumannii. In words: Antibacterial activity against Acinetobacter baumannii ATCC 19606 assessed as bacterial growth inhibition after overnight incubation by spot-on-lawn assay. To be noted: ATCC 19606 = CIP 70.34 = JCM 6841. The assay is classed as functional. Summed up:
as §1

The subject of assay [14] is Enterococcus faecalis. The assay is described as follows: Antibacterial activity against Enterococcus faecalis ATCC 7080 assessed as bacterial growth inhibition after overnight incubation by spot-on-lawn assay. The format is functional. Put shortly: as §3

For `C[C@@H]1N[C@@H](C)C(=O)NNC1=O`, the outcome in the assay with Escherichia coli [1], in the assay on Pseudomonas aeruginosa [2], with Staphylococcus aureus [3], in the assay on Listeria monocytogenes [4], in the assay on Enterococcus faecalis [5] and with Salmonella typhimurium [6] was inactive. In addition, the outcome in the assay on Acinetobacter baumannii [7] was inactive.
`C[C@@H]1NCC(=O)NNC1=O`: the MIC was determined as 75 mg/mL (≈ 524 mM) in the assay on Staphylococcus aureus [8]; 38 mg/mL (≈ 265 mM) with Pseudomonas aeruginosa [9]; 2.3 mg/mL (≈ 16.1 mM) in the assay on Escherichia coli [10]; 38 mg/mL (≈ 265 mM) in the assay on Listeria monocytogenes [11]; 19 mg/mL (≈ 133 mM) with Salmonella typhimurium [12]; 19 mg/mL (≈ 133 mM) with Acinetobacter baumannii [13].
Turning to `C[C@@H]1N[C@H](C)C(=O)NNC1=O`, the MIC in the assay with Staphylococcus aureus [8] is 26 mg/mL (≈ 165 mM); with Pseudomonas aeruginosa [9], 52 mg/mL (≈ 331 mM); in the assay on Escherichia coli [10] it was 3.2 mg/mL (≈ 20.4 mM); in the assay on Listeria monocytogenes [11], 26 mg/mL (≈ 165 mM); in the assay on Enterococcus faecalis [14], 26 mg/mL (≈ 165 mM); in the assay with Salmonella typhimurium [12] it was 26 mg/mL (≈ 165 mM).
With `C[C@H]1NCC(=O)NNC1=O`, the MIC in the assay on Staphylococcus aureus [8] was found to be 2 mg/mL (≈ 14 mM); in the assay with Pseudomonas aeruginosa [9], 3.9 mg/mL (≈ 27.2 mM); in the assay with Escherichia coli [10], 0.06 mg/mL (≈ 0.419 mM); in the assay with Listeria monocytogenes [11], 2 mg/mL (≈ 14 mM); in the assay with Enterococcus faecalis [14] it was 2 mg/mL (≈ 14 mM); with Salmonella typhimurium [12], 0.98 mg/mL (≈ 6.85 mM). In addition, the minimum inhibitory concentration (MIC) in the assay with Acinetobacter baumannii [13] was determined as 0.12 mg/mL (≈ 0.838 mM).
As to `C[C@H]1N[C@H](CCCCN)C(=O)NNC1=O`, the MIC in the assay with Staphylococcus aureus [8] came to 62 mg/mL (≈ 289 mM); in the assay on Escherichia coli [10], 31 mg/mL (≈ 145 mM); with Listeria monocytogenes [11] it was 16 mg/mL (≈ 74.7 mM); in the assay with Enterococcus faecalis [14], 16 mg/mL (≈ 74.7 mM); in the assay with Salmonella typhimurium [12], 62 mg/mL (≈ 289 mM); with Acinetobacter baumannii [13], 62 mg/mL (≈ 289 mM).
On to `C[C@H]1N[C@@H](CCCCN)C(=O)NNC1=O`, for which the MIC was determined as 31 mg/mL (≈ 145 mM) in the assay on Staphylococcus aureus [8]; 62 mg/mL (≈ 289 mM) in the assay on Pseudomonas aeruginosa [9]; 0.49 mg/mL (≈ 2.29 mM) in the assay on Escherichia coli [10]; 7.8 mg/mL (≈ 36.4 mM) in the assay on Listeria monocytogenes [11]; 62 mg/mL (≈ 289 mM) with Enterococcus faecalis [14]; 3.9 mg/mL (≈ 18.2 mM) in the assay on Salmonella typhimurium [12]. For the same compound, in the assay on Acinetobacter baumannii [13], the MIC was 0.98 mg/mL (≈ 4.57 mM).
Turning to `C[C@H]1N[C@H](C)C(=O)NNC1=O`, the outcome in the assay with Escherichia coli [1], in the assay on Pseudomonas aeruginosa [2], in the assay on Staphylococcus aureus [3], in the assay with Listeria monocytogenes [4], in the assay on Enterococcus faecalis [5] and in the assay with Salmonella typhimurium [6] was inactive. Moreover, the outcome in the assay on Acinetobacter baumannii [7] was inactive.
